# Measurements taken from ChEMBL document CHEMBL4177580, “New 5-HT1A, 5HT2A and 5HT2C receptor ligands containing a picolinic nucleus: Synthesis, in vitro and in vivo pharmacological evaluation” (Bioorg Med Chem, 2017).
# pEC50, pKi: −log10 of the molar value. Activity calls are given as the source filed them. The rule behind the calls is not given here.
# How the values were obtained:
# [1] = biological target: T1, 5-hydroxytryptamine receptor 2C (Rattus norvegicus, UniProt P08909); test: Displacement of [3H]mesulergine from serotonin 5-HT2C receptor in Sprague-Dawley rat brain cortex homogenates incubated for 15 mins by liquid scintillation spectrometry
# T1 sequence (P08909 whole entry): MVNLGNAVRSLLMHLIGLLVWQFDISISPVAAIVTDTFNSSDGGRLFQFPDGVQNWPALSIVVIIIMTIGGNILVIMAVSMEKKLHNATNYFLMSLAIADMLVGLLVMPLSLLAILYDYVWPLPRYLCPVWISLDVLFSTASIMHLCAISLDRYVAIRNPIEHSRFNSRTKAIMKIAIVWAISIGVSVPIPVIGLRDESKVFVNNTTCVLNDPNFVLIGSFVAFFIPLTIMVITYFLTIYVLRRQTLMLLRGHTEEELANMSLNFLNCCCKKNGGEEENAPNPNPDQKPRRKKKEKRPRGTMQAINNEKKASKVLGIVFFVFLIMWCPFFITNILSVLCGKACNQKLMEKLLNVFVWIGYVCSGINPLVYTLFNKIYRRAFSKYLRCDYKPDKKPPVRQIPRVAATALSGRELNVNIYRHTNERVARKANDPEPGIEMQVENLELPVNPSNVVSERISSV
# [2] = biological target: T2, 5-hydroxytryptamine receptor 1A (Rattus norvegicus, UniProt P19327); test: Displacement of [3H]-8-OH-DPAT from serotonin 5-HT1A receptor in Sprague-Dawley rat brain cortex homogenates incubated for 30 mins by liquid scintillation spectrometry
# T2 sequence (P19327 whole entry): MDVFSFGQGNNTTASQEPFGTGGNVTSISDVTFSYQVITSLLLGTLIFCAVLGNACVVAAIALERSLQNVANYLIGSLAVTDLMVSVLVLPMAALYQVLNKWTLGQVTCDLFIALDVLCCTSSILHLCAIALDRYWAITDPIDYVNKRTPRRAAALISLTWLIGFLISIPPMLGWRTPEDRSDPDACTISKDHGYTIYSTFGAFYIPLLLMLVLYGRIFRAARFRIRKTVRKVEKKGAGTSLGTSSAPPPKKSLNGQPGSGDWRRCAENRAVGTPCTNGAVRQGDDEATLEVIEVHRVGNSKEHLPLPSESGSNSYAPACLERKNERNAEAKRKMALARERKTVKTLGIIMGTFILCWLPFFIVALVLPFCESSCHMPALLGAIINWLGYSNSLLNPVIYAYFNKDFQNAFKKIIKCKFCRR
# [3] = biological target: T3, 5-hydroxytryptamine receptor 2A (Rattus norvegicus, UniProt P14842); test: Displacement of [3H]ketanserin from serotonin 5-HT2A receptor in Sprague-Dawley rat brain cortex homogenates incubated for 15 mins by liquid scintillation spectrometry
# [4] = biological target: 5-hydroxytryptamine receptor 2A (Rattus norvegicus) (UniProt P14842); test: Antagonist activity at 5-HT2A receptor in Sprague-Dawley rat ielum assessed as reduction in 5-HT-evoked contraction at 10 uM
# [5] = biological target: 5-hydroxytryptamine receptor 2A (Rattus norvegicus) (UniProt P14842); settings: Sprague-Dawley, 0.1 uM
# [6] = biological target: T3, 5-hydroxytryptamine receptor 2A; test: Antagonist activity at 5-HT2A receptor in Sprague-Dawley rat ielum assessed as reduction in 5-HT-evoked contraction; format: functional; settings: for pEC50: read-out: EC50
# How it was run: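 Ileum segments from CO2-asphyxiated rats, longitudinal contractions recorded isotonically (0.5 g load) in 20 mL Krebs at 37°C gassed with 95% O2/5% CO2; 60 min equilibration, then three additions of 5-HT (10^-5 M) for stable control contractions. Compounds dissolved in DMSO (<0.01%), 10 min contact per concentration. IC50 (50% inhibition of 5-HT contraction) and Emax derived by curve fitting; mean (SEM).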
# [7] = biological target: 5-hydroxytryptamine receptor 2A (Rattus norvegicus) (UniProt P14842); test: Antagonist activity at 5-HT2A receptor in Sprague-Dawley rat ielum assessed as reduction in 5-HT-evoked contraction relative to control; format: functional
# [8] = biological target: 5-hydroxytryptamine receptor 2A (Rattus norvegicus) (UniProt P14842); test: Agonist activity at 5-HT2A receptor in Sprague-Dawley rat ileum assessed as induction of contraction; format: functional
# [9] = tested on: Mus musculus; test: Anxiolytic-like activity in Swiss albino mouse assessed as increase in time spent in open arms at 5 mg/kg measured for 5 mins test period by elevated plus maze test; format: functional, organism-based
# How it was run: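 Male Swiss albino mice (18-24 g) were tested in the elevated plus-maze by Lister's method. The reference drug was diluted in saline and given ip (10 ml/kg). Time in open arms was recorded. Results are mean ± SEM, analysed by one-way ANOVA and post hoc test, with the observer blind to treatment.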
# [10] = tested on: Mus musculus; test: Induction of hypothermia in Swiss albino mouse assessed as reduction in body temperature at 5 mg/kg, ip measured after 30 mins post dose; format: functional, organism-based
# How it was run: (§1)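 Normothermic male Swiss albino mice. Rectal temperature was taken by thermistor thermometer over 180 min (60 min before to 120 min after injection). Initial temperature was the mean of the readings at 60 and 30 min predose. Later readings were at 30, 60, 90 and 120 min, with Δt = final − initial. Data are mean ± SEM, by two-way ANOVA with Bonferroni test.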
# [11] = tested on: Mus musculus; test: Induction of hypothermia in Swiss albino mouse assessed as reduction in body temperature at 5 mg/kg, ip measured after 60 mins post dose; format: functional, organism-based; how it was run: as §1
# [12] = tested on: Mus musculus; test: In-vivo 5-HT1A receptor agonist activity in Swiss albino mouse assessed as induction of lower lip retraction by measuring lower lip retraction score at 1 mg/kg, ip dosed 15 mins before test; format: functional, organism-based
# [13] = biological target: 5-hydroxytryptamine receptor 2A (Rattus norvegicus) (UniProt P14842); settings: Sprague-Dawley, 0.3 uM
# [14] = tested on: Mus musculus; test: Antidepressant-like activity in Swiss albino mouse assessed as reduction in immobility time at 15 mg/kg, ip dosed 1 hr before test by forced swimming test; format: functional, organism-based
# How it was run: (§2)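 Male Swiss albino mice (18-24 g). The reference drug was diluted in saline and given ip (10 ml/kg) 1 h before testing. Each mouse swam for 6 min in a cylinder (25 cm high, 10 cm diameter) holding 10 cm of water at 23-25°C. Immobility was timed over the last 4 min. Data are mean ± SEM, analysed by one-way ANOVA with Dunnett's test.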
# [15] = tested on: Mus musculus; test: Antidepressant-like activity in Swiss albino mouse assessed as reduction in immobility time at 20 mg/kg, ip dosed 1 hr before test by forced swimming test; format: functional, organism-based; how it was run: as §2
# Chain of 5-hydroxytryptamine receptor 2A (Rattus norvegicus) (P14842 whole entry): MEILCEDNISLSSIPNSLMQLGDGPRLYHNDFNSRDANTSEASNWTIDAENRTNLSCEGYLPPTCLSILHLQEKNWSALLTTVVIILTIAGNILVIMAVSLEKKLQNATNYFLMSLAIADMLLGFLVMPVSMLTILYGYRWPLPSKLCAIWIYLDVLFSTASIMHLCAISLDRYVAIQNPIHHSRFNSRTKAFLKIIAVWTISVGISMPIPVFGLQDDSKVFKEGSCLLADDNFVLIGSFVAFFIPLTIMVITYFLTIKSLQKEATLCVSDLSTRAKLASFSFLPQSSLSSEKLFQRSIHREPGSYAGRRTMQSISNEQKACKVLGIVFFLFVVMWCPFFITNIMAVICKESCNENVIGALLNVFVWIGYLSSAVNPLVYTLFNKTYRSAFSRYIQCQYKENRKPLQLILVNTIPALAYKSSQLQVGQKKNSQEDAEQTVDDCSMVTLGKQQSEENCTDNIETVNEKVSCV
# T3 sequence (P14842 whole entry): as above
SMILES,pKi [1],pKi [2],pKi [3],other results
O=C(NCCCN1CCN(c2cccc(C(F)(F)F)c2)CC1)c1ccccn1,< 5.00,7.75,< 5.00,–
CN1[C@@H]2CC[C@H]1C[C@@H](OC(=O)C(CO)c1ccccc1)C2 (stereo not given in full),–,–,–,inhibition [4]: inactive
O=C(NCCCN1CCN(c2ccc(F)cc2)CC1)c1ccccn1,7.93,< 5.00,6.79,–
O=C(c1ccc(F)cc1)C1CCN(CCn2c(=O)[nH]c3ccccc3c2=O)CC1,–,–,–,inhibition [5]: Active
CCOc1ccccc1N1CCN(CCNC(=O)c2ccccn2)CC1,< 5.00,7.26,< 5.00,–
COc1ccc(N2CCN(CCCNC(=O)c3ccccn3)CC2)cc1,< 5.00,< 5.00,< 5.00,–
COc1ccc(N2CCN(CCNC(=O)c3ccccn3)CC2)cc1,< 5.00,6.86,8.03,EC50 [6]: Not Active
O=C(NCCCN1CCN(c2ncccn2)CC1)c1ccccn1,< 5.00,6.30,7.77,Emax [7]: 32.1%; pEC50 [6]: 6.08; Activity [8]: inactive
O=C(NCCN1CCN(C(c2ccc(F)cc2)c2ccc(F)cc2)CC1)c1ccccn1,–,< 5.00,–,–
O=C(NCCN1CCN(c2cccc3ccccc23)CC1)c1ccccn1,6.94,7.68,7.04,–
O=C1CC2(CCCC2)CC(=O)N1CCCCN1CCN(c2ncccn2)CC1,–,–,–,Activity [9]: Active
Cc1cccc(N2CCN(CCNC(=O)c3ccccn3)CC2)c1C,< 5.00,6.67,< 5.00,–
O=C(NCCCN1CCN(c2ccccc2Cl)CC1)c1ccccn1,5.98,7.15,6.12,–
O=C(NCCCN1CCN(C(=O)c2ccco2)CC1)c1ccccn1,< 5.00,< 5.00,–,Emax [7]: 53.1%; pEC50 [6]: 6.11; Activity [8]: inactive
COc1ccccc1N1CCN(CCNC(=O)c2ccccn2)CC1,< 5.00,6.22,10.65,Emax [7]: 33.7%; pEC50 [6]: 5.37; Activity [8]: inactive
O=C(NCCCN1CCN(C(c2ccc(F)cc2)c2ccc(F)cc2)CC1)c1ccccn1,–,–,–,Emax [7]: 68.4%; pEC50 [6]: 5.69; Activity [8]: inactive
O=C(NCCCN1CCN(c2ccccc2)CC1)c1ccccn1,6.95,6.98,6.56,–
CCN(CC)C1CCc2cccc(O)c2C1 (stereo not given),–,9.10,–,Activity [10]: Active; Activity [11]: Active; Activity [12]: Active
O=C(NCCN1CCN(C(=O)c2ccco2)CC1)c1ccccn1,< 5.00,< 5.00,< 5.00,–
NC1=N[C@H](O)[C@H]2[C@H]3O[C@]4(O)O[C@@H]([C@H](O)[C@@]2(N1)[C@@H]4O)[C@]3(O)CO,–,–,–,inhibition [13]: inactive
CNCCC(Oc1ccc(C(F)(F)F)cc1)c1ccccc1 (stereo not given),–,–,–,Activity [14]: Active; Activity [15]: Active
O=C(NCCN1CCN(c2ccc(F)cc2)CC1)c1ccccn1,7.10,7.09,6.62,–

SMILES,pKi [1],pKi [2],pKi [3],other results
COc1ccccc1N1CCN(CCCNC(=O)c2ccccn2)CC1,6.89,7.40,< 5.00,–
O=C(NCCN1CCN(c2cccc(C(F)(F)F)c2)CC1)c1ccccn1,–,–,–,Emax [7]: 48.4%; pEC50 [6]: 6.79; Activity [8]: inactive
O=C(NCCCN1CCN(c2ccc(Cl)c(Cl)c2)CC1)c1ccccn1,8.02,6.74,7.04,Emax [7]: 26.7%; pEC50 [6]: 6.11; Activity [8]: inactive
CCOc1ccccc1N1CCN(CCCNC(=O)c2ccccn2)CC1,7.10,7.07,6.92,–
O=C(NCCN1CCN(Cc2ccc3c(c2)OCO3)CC1)c1ccccn1,7.21,< 5.00,< 5.00,–
O=C(NCCCN1CCN(c2ccccc2F)CC1)c1ccccn1,< 5.00,6.64,6.49,–
O=C(NCCCN1CCN(c2cccc3ccccc23)CC1)c1ccccn1,< 5.00,7.36,6.67,–
O=C(NCCCN1CCN(c2cccc(Cl)c2)CC1)c1ccccn1,7.00,7.23,7.09,–
O=C(NCCCN1CCN(c2ccccn2)CC1)c1ccccn1,6.85,6.31,< 5.00,–
N#Cc1ccccc1N1CCN(CCCNC(=O)c2ccccn2)CC1,6.89,6.97,< 5.00,–
O=C(NCCN1CCN(c2ccccc2)CC1)c1ccccn1,< 5.00,6.79,7.27,EC50 [6]: Not Active
N#Cc1ccccc1N1CCN(CCNC(=O)c2ccccn2)CC1,< 5.00,7.13,6.21,–
Cc1cccc(N2CCN(CCCNC(=O)c3ccccn3)CC2)c1C,6.98,7.05,< 5.00,–
O=C(NCCN1CCN(c2ccccc2Cl)CC1)c1ccccn1,6.57,6.39,< 5.00,–
O=C(NCCN1CCN(C(c2ccccc2)c2ccc(Cl)cc2)CC1)c1ccccn1 (stereo not given),7.30,6.27,6.30,–
O=C(NCCCN1CCN(Cc2ccc3c(c2)OCO3)CC1)c1ccccn1,< 5.00,< 5.00,–,Emax [7]: 75.5%; pEC50 [6]: 5.19; Activity [8]: inactive
Cc1ccc(N(CC2=NCCN2)c2cccc(O)c2)cc1,–,–,–,inhibition [4]: inactive
O=C(NCCN1CCN(c2ccccn2)CC1)c1ccccn1,< 5.00,7.49,< 5.00,–
O=C(NCCCN1CCN(C(c2ccccc2)c2ccc(Cl)cc2)CC1)c1ccccn1 (stereo not given),< 5.00,6.35,6.14,–
O=C(NCCCN1CCN(c2ccc(Cl)cc2)CC1)c1ccccn1,7.40,7.17,6.43,–
O=C(NCCN1CCN(c2ccccc2F)CC1)c1ccccn1,< 5.00,6.80,< 5.00,–
O=C(NCCN1CCN(c2cccc(Cl)c2)CC1)c1ccccn1,7.04,6.57,6.51,–
